Bridges are numbered along the chain shown (N, C = ends). Where no end group is shown, it is not given here. FAM = carboxyfluorescein; Ahx = NCCCCCC(=O)O
Legend:
macrophages = details: ref [22]; cited from earlier work
[1] = system: bovine serum albumin (BSA); assay: Binding to control protein BSA
[2] = system: 4T1 mouse mammary carcinoma; assay: In vivo homing to 4T1 orthotopic breast tumors; details: 5 min, 15 min or 1 h after IV injection, IF
In short: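 4T1 tumors came from 1 × 10⁶ cells in 100 μL PBS injected into the mammary fat pad of female BALB/c mice. FAM-labelled test peptide was given IV, 100 μL of 1 mg/mL in PBS, and circulated 5 min, 15 min or 1 h before PBS perfusion. Fixed frozen sections were blocked in 1% BSA/0.1% Triton X-100 for 1 h at RT. Primaries (1:200) ran overnight at 4 °C, secondaries (1:200) 1 h at RT, with anti-CD31 for vessels. DAPI mounting, confocal imaging.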

Binding to BSA [1] | Substance | Inhibition of FAM-CRV binding to macrophages (macrophages) | Accumulation in tumors over time [2]
– | Biotinylated CRV: Biotinylated CRV (CRVLRSGSC; disulfide 1-9; also: biotin, position not given here) | inhibits the binding of FAM-CRV to macrophages | –
neither peptide bound | GGSGGSKG ({FAM-Ahx}-GGSGGSKG-OH) [FAM-GGS] | – | little accumulation in tumors

Reference: paper PMC6500479 (Journal of controlled release : official journal of the …, 2019)
